Our source for the IC50 values is BindingDB's records for doi:10.1016/j.ejmech.2019.111920 (Jagiellonian University Medical College, 2020).

For the test, the target named is T1, Sodium- and chloride-dependent GABA transporter 2 (Mus musculus, UniProt P31649).
T1 sequence (P31649 whole entry): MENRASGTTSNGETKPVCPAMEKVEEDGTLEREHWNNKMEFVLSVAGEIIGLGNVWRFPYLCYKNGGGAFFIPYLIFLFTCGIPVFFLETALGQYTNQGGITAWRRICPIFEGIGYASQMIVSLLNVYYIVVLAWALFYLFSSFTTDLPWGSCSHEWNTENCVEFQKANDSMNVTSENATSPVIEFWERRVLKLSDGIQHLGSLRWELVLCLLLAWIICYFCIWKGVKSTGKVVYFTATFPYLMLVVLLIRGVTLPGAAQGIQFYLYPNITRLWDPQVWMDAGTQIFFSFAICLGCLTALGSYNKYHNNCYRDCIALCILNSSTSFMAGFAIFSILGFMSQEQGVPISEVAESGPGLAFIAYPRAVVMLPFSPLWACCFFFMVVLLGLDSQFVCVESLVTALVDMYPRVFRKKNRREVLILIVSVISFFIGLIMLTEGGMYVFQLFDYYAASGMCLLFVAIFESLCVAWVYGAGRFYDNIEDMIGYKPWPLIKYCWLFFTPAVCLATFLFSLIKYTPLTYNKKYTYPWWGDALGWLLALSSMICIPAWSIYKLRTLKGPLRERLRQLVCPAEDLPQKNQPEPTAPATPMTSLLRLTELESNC
Put plainly: Inhibition of mouse GAT2 expressed in HEK293 cell line assessed as inhibition of [3H]GABA uptake measured after 35 mins by liquid scintillation method. Put shortly:
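[3H]GABA uptake assay at each mGAT subtype, with screening at 100 µM inhibitor. […] Otherwise, the remaining uptake at 100 µM is reported as a percentage. Values without SEM come from a single triplicate experiment.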

For orientation: IC50 means the concentration needed to halve the response being measured.

Turning to `O=C(O)C1=CCCN(CCON=C(c2ccccc2)c2ccccc2)C1`, the half-maximal inhibitory concentration (IC50) stood at 631 µM.
For `NCC(O)C(=O)O` (stereo unspecified) the value was 229 µM; for `Cc1ccsc1C(=CCCN(C)C(CCO)C(=O)NCc1ccccc1)c1sccc1C` (stereo unspecified), 20.4 µM; for `Cc1ccsc1C(=CCCN(C)C(CCO)C(=O)NCc1ccccc1Cl)c1sccc1C` (stereo unspecified), 10.5 µM.
As for `Cc1ccsc1C(=CCCN(C)C(CCO)C(=O)NCc1ccc(F)cc1)c1sccc1C` (stereo unspecified), the IC50 stood at 5.62 µM.
The value for `Cc1ccc(CNC(=O)C(CCO)N(C)CCC=C(c2sccc2C)c2sccc2C)cc1` (stereo unspecified) was 9.77 µM.
For `Cc1ccsc1C(=CCCN(C)C(CCO)C(=O)NCc1ccc(F)cc1F)c1sccc1C` (stereo unspecified) the value was 10 µM; for `Cc1ccsc1C(=CCCN(C)C(CC(C)O)C(=O)NCc1ccccc1)c1sccc1C` (stereo unspecified), 8.91 µM; for `Cc1ccsc1C(=CCCN(C)C(CC(C)O)C(=O)NCc1ccccc1Cl)c1sccc1C` (stereo unspecified), 10.4 µM.
For `Cc1ccsc1C(=CCCN(C)C(CC(C)O)C(=O)NCc1ccc(Cl)cc1)c1sccc1C` (stereo unspecified) the value was 10.5 µM; for `Cc1ccsc1C(=CCCN(C)C(CC(C)O)C(=O)NCc1ccc(F)cc1)c1sccc1C` (stereo unspecified), 26.3 µM.
For `Cc1ccc(CNC(=O)C(CC(C)O)N(C)CCC=C(c2sccc2C)c2sccc2C)cc1` (stereo unspecified), the 50% inhibitory concentration (IC50) worked out at 17 µM.
The value for `Cc1ccsc1C(=CCCN(C)C(CCN)C(=O)NCc1ccccc1)c1sccc1C` (stereo unspecified) was 5.5 µM; that for `Cc1ccc(CNC(=O)C(CCN)N(C)CCC=C(c2sccc2C)c2sccc2C)cc1` (stereo unspecified) was 7.76 µM.
For the compound `CC(=O)NCCC(C(=O)NCc1ccccc1Cl)N(C)CCC=C(c1sccc1C)c1sccc1C` (stereo unspecified), the 50% inhibitory concentration (IC50) amounted to 4.47 µM.
The value for `O=C(O)C1=CCCN(CCO/N=C/c2ccccc2-c2ccc(Cl)cc2Cl)C1` was 49 µM; that for `Cc1ccsc1C(=CCCN(C)C(CO)C(=O)NCc1ccccc1)c1sccc1C` (stereo unspecified) was 30.9 µM.
The value for `Cc1ccsc1C(=CCCN(C)C(CO)C(=O)NCc1ccc(Cl)cc1)c1sccc1C` (stereo unspecified) was 15.8 µM; that for `Cc1ccsc1C(=CCCN(C)C(CO)C(=O)NCc1ccc(F)cc1)c1sccc1C` (stereo unspecified) was 22.4 µM.
Take `Cc1ccc(CNC(=O)C(CO)N(C)CCC=C(c2sccc2C)c2sccc2C)cc1` (stereo unspecified): the IC50 amounted to 24 µM.
For `Cc1ccsc1C(=CCCN(C)C1CCc2onc(O)c2C1)c1sccc1C` (stereo unspecified) the value was 25.7 µM.
